PGC1a acetyl inh – PGC1a acetylation modulation, inhibitor mode; U2OS PGC1a acetylation, AlphaScreen anti-acetyl-lysine; with virally co-expressed GCN5 acetyltransferase; inhibition, % at 15.6 µM; hit rate 0.17% among 350,000; AID 651687;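 active = every replicate shows inhibition of at least 40%; inconclusive = mean inhibition at least 40% but some replicate below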;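 note: 0% = neutral control wells and 100% = positive control wells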
Wnt act – activators of Wnt/beta-catenin signaling | activation, % at 9.35 µM | Wnt/beta-catenin reporter cell assay, activator, plate reader | hit rate 1.2% among 300,000; in the data active = activation above about 30%, passing the limit was not always enough; inconclusive = no clear call, values can overlap the other calls;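 note: 0% = neutral control wells and 100% = positive control wells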
MITF act – MITF TRPM1 promoter activation in melanoma cells | SK-MEL-5 TRPM1-promoter luciferase, 24 h; % of positive control, neutral wells = 0 | activation, % at 12.5 µM | hit rate 0.75% among 300,000 | AID 588334;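 active = mean activation of at least 80% with every replicate also reaching 80%; inconclusive = mean reaches 80% but some replicate falls short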;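 note: 0% = neutral control wells and 100% = parthenolide positive control wells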
Cneo AK release – causes C. neoformans cell lysis. adenylate kinase release luminescence, 4 h; normalised: neutral wells 0, clomiphene wells 100. lysis activity, % at 15 µM. hit rate 0.2% among 360,000. AID 651654;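 active = mean lysis activity across replicates of at least 80%, whatever share of replicates individually reach that level; inactive = mean lysis activity below 80%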
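Material – Cryptococcus neoformans yeast cells · Quantity – 5 × 10^6 yeast cells/mL · Buffer or medium – YPD medium · Compound – single dose · Timing – 4 h static compound exposure, 37 °C, read 1 h post-reagent · Signal – adenylate kinase release luminescence · Read-out basis – lysis from increased AK signal · Benchmarks – Clomiphene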
Starred values were filed as active, the others as inactive; ? = inconclusive; · = not tested or not shown. In the library only some 1.5% were active in any assay of this set; here they are far more common.

SMILES	PGC1a acetyl inh	Wnt act	MITF act	Cneo AK release
COc1ccc(-c2nc3ccc([N+](=O)[O-])cc3[nH]2)cc1	·	50.0*	46.9	·
CCN1CCN(c2ncnc3c2cnn3-c2ccccc2)CC1	14.1	-2.0	86.9*	-3.7
COc1ccccc1C1CC(c2cccs2)=Nc2ccccc2S1 (configuration not stated)	16.0	40.8*	2.9	-3.8
CCCNC(=O)N(C)C[C@@H]1Oc2ncc(C#CC3CC3)cc2C(=O)N([C@@H](C)CO)C[C@@H]1C	9.0	·	·	-4.3
CCOc1ccccc1-n1nnnc1SCC(=O)O	-2.5	36.4*	4.9	0.7
C(=C\c1nc(-c2ccccc2)no1)/c1ccccc1	12.8	24.3	42.1	-11.3
CC(C)NC(=O)Nc1cccc2c1O[C@@H](CN(C)C)[C@@H](C)CN([C@@H](C)CO)C2=O	1.6	·	·	-2.6
COc1ccc(/C=C/C(=O)Nc2cc(C)nn2-c2nc3ccccc3[nH]2)cc1	·	8.2	92.0*	·
C[C@H](CO)N1C[C@H](C)[C@H](CN(C)Cc2ccc(C(=O)O)cc2)Oc2ccc(NC(=O)C3CC3)cc2C1=O	3.2	·	·	-7.5
S=C(NCCc1ccc(Cl)cc1)NC1CCCCC1	·	14.9	88.9*	53.6
CCc1nc(NCc2ccccn2)c2oc3ccccc3c2n1	14.4	·	-9.1	2.0
CCC(=O)N1CC2(C1)[C@H](c1ccccc1)[C@@H](CO)N2C(=O)c1ccncc1	-0.7	·	·	·
C[C@@H]1CN([C@H](C)CO)C(=O)Cc2cc(NS(C)(=O)=O)ccc2O[C@@H]1CN(C)Cc1ccc(Cl)c(Cl)c1	-6.4	·	·	-1.0
COC(=O)[C@H]1[C@H](CO)[C@H]2Cn3c(ccc(-c4ccncc4)c3=O)[C@H]2N1CC1CCCC1	3.5	·	·	·
COc1cc(Cl)ccc1OCc1cc(C(=O)N2CCCCCCC2)no1	-4.0	4.0	3.2	0.6
Cc1cccnc1NC(=O)c1ccc2c(c1)OCCO2	·	-2.2	38.0	·
S=C(NCCc1ccc(Cl)cc1)NCc1ccccc1	-3.4	·	-8.1	114.5*
CCC1(C)Nc2ccccc2C(=O)N1O (configuration not stated)	-7.0	·	5.9	-0.1
COc1cc(/C=C/C(=O)C2C(=O)C=C(C)OC2=O)cc(OC)c1O (configuration not stated)	·	·	-6.4	·
C[C@H]1CN([C@@H](C)CO)S(=O)(=O)c2ccc(C3=CCCCC3)cc2O[C@H]1CN(C)C(=O)C1CCCCC1	23.4	·	·	7.5
Brc1ccc2ncnc(NCc3ccccc3)c2c1	42.4*	-2.8	·	-7.1
CNc1cc(-c2ccc(OC)c(OC)c2)ncn1	·	0.1	·	-1.7
CC(=O)/C(=C(/O)c1ccccc1)c1nc2ccccc2[nH]1	1.4	6.0	85.0*	0.7
Cc1c(C(=O)Nc2ccc(Br)cc2)cnn1C	·	40.1*	28.3	-4.6
CC(C)C(=O)Nc1nc2cc3c(cc2s1)OCO3	·	29.3	·	-4.2
SMILES	PGC1a acetyl inh	Wnt act	MITF act	Cneo AK release
Cc1ccc(-c2cn3c(n2)SCC3)cc1	-2.6	65.2*	22.9	·
CCCN1[C@H](C(=O)NC2Cc3ccccc3C2)[C@@H](CO)[C@@H]2Cn3c(ccc(C4=CCCC4)c3=O)[C@@H]21	·	·	·	6.3
CC(=O)N(C)C[C@H]1Oc2ncc(-c3ccc(C(=O)N(C)C)cc3)cc2C(=O)N([C@H](C)CO)C[C@@H]1C	4.9	·	·	2.3
CO[C@@H]1CN(C)C(=O)c2cc(NS(=O)(=O)c3ccc(C)cc3)ccc2OC[C@@H](C)N(C)C[C@@H]1C	-12.7	·	·	139.0*
CCCNC(=O)C[C@@H]1CC[C@@H]2[C@H](COc3ccc(NC(=O)NCC)cc3C(=O)N2C)O1	-1.5	·	·	-2.8
O=C(Cc1ccccn1)NCC[C@H]1CC[C@H](NC(=O)Nc2ccc(F)cc2)[C@H](CO)O1	0.0	·	·	5.6
Cn1c(-c2ccc(F)cc2)cnc1SCC(=O)N1CCCCC1	-3.4	34.9*	·	-1.7
C[C@H](CO)N1C[C@H](C)[C@H](CN(C)Cc2cccnc2)Oc2cc(-c3cccnc3)ccc2S1(=O)=O	10.3	·	·	·
COn1c(-c2ccc(Cl)cc2)nc2ccc(Cl)cc21	0.2	57.4*	21.7	-2.0
CCc1c(C(=O)NC2CCCCC2)[nH]c(C)c1C(C)=O	93.4*	·	·	1.6
Cc1ccc(OCC(=O)N2CCc3ccccc32)cc1	-12.0	25.8	59.3	0.3
CC(C)NC(=O)Nc1ccc2c(c1)CC(=O)N([C@@H](C)CO)C[C@@H](C)[C@@H](CN(C)Cc1ccc3c(c1)OCO3)O2	0.0	·	·	-1.0
C[C@@H]1CN([C@@H](C)CO)C(=O)Cc2cc(NS(=O)(=O)c3ccc(Cl)cc3)ccc2O[C@@H]1CN(C)S(C)(=O)=O	-1.2	·	·	6.6
CCCCOC(=O)Nc1ccc2c(C)cc(=O)oc2c1	-4.7	59.4*	·	3.0
O=C(NCC[C@@H]1CC[C@H](NC(=O)c2cccnc2)[C@H](CO)O1)Nc1ccc(C(F)(F)F)cc1	3.0	·	·	-29.8
C[C@H]1CN([C@@H](C)CO)C(=O)c2cc(NC(=O)Nc3cccc4ccccc34)ccc2O[C@@H]1CN(C)C(=O)Nc1ccc(C(F)(F)F)cc1	18.2	·	·	89.9*
c1ccc(-n2ncc3c(N4CCC5(CC4)OCCO5)ncnc32)cc1	4.1	·	93.2*	-0.3
CCCc1nc2c(=O)n(C)c(=O)nc-2n(C)n1	74.5*	-21.8	-103.9	-11.8
CCC(=O)N[C@@H]1C=C[C@H](CC(=O)NCC2CCCCC2)O[C@H]1CO	11.1	·	·	87.1*
CN(C)CCOc1ccc2c(c1)C(=O)C(=Cc1ncc([N+](=O)[O-])n1C)C2	92.6*	-19.9	·	2.1
O=C(Nc1ccccc1Cl)c1cccc(COc2cc(Cl)ccc2Cl)c1	11.4	37.8*	45.2	-2.5
CC(=O)c1ccc(OCc2cc(C(=O)N3CC[C@@H]4CCCC[C@H]4C3)no2)cc1	·	37.2*	72.7	1.2
O=C(O)c1ccc(NCc2cccnc2)cc1	0.1	45.9*	-11.8	-1.0
Cc1ccc(NC(=O)Nc2ccc(F)c(Cl)c2)cc1	-1.9	47.3*	65.4	·
Cn1c(-c2ccc(F)cc2)cnc1SCC(=O)N1CCCc2ccccc21	1.8	5.3	17.8	-0.6
SMILES	PGC1a acetyl inh	Wnt act	MITF act	Cneo AK release
C[C@@H]1CN([C@H](C)CO)C(=O)c2cccc(NC(=O)c3cnccn3)c2O[C@H]1CN(C)S(=O)(=O)c1ccccc1	-3.6	·	·	·
COc1cc(/C=N/O)ccc1Oc1ccc([N+](=O)[O-])cc1[N+](=O)[O-]	9.9	35.7*	-0.9	·
COc1ccc2oc(=Nc3ccc(C(=O)O)cc3)c(C(=O)NCc3ccco3)cc2c1	·	-0.2	20.2	·
O=C(c1ccc(Cl)cc1)C(CN1CCCC1)c1ccccc1 (configuration not stated)	·	-7.1	·	0.4
CCCc1cc2c(=O)c(-c3ccccn3)coc2cc1OC	11.7	53.4*	116.0*	-1.4
C[C@@H]1CN([C@H](C)CO)C(=O)c2cc(Br)cnc2O[C@@H]1CN(C)CC1CCOCC1	4.1	·	·	0.5
CNc1nc(-c2ccccc2)[n+](-c2ccc(C)cc2)s1	·	·	4.5	·
CCCn1c(C)cs/c1=N\C(=S)Nc1ccccc1	-3.7	3.1	-0.2	8.7
Oc1ccccc1-c1cc(-c2ccc(F)cc2)n[nH]1	8.8	53.4*	36.2	-6.4
Oc1ccccc1-c1cc(-c2ccccc2)n[nH]1	-5.3	53.3*	51.8	0.5
CCN(CC)c1ccc(/C=N/N2CCOCC2)c(O)c1	-1.0	·	108.6*	-0.9
COc1ccc(N2CCN(C(=O)Cc3cccs3)CC2)cc1	-5.4	0.0	4.5	-0.7
O=C(OCc1nnc(-c2ccccc2)o1)C1=COCCO1	60.9*	·	1.9	-1.0
COC(=O)c1ccc(-c2ccc(Cl)cc2)nc1C	-1.0	·	92.6*	0.1
C[C@@H]1CN([C@@H](C)CO)C(=O)c2cc(NC(=O)Nc3ccccc3)ccc2O[C@@H]1CN(C)C(=O)Nc1cccc2ccccc12	16.2	·	·	108.2*
Cn1c(=O)c(C(=O)NCC2CCCO2)c(O)c2ccccc21 (configuration not stated)	-9.8	39.2*	54.4	4.5
Cc1noc(C)c1NC(=O)Nc1ccc2c(c1)CC(=O)N([C@@H](C)CO)C[C@@H](C)[C@@H](CN(C)C)O2	-0.9	·	·	-0.3

Source: PubChem (Broad Institute)
